Results taken from publication PMC3332339 (European Journal of Clinical Pharmacology, 2012).
Marks after values point to notes of the source that are not given here.

What was measured:
[1] = pharmacologically equipotent glucuronide; cited from earlier work
[2] = test system: factor Xa inhibition and thrombin inhibition; test: Prothrombinase-induced clotting time; type: in vivo, human; details: for PiCT AUEC0–48, ratio of adjusted test/reference gMean (90% CI) / PiCT ERmax, ratio of adjusted test/reference gMean (90% CI): after enoxaparin vs alone
Procedure, shortened: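 Healthy-adult crossover: oral prodrug 220 mg alone, or 24 h after 3 daily s.c. LMWH 40 mg doses. Platelet-poor plasma incubated with phospholipid/Russell's viper venom activator, 3 min at 37°C; factor Xa added, recalcified with reagent containing 25 mM CaCl2, clotting time read. Daily 142 ng/mL quality-control standard run at start, middle and end. AUEC0–48 and ERmax versus baseline; geometric mean ratios with 90% CI.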

Safety and tolerability = type: in vivo, human; details: for Tolerability (global assessment): Phase I, healthy subjects
Procedure, shortened: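 Open-label single-center crossover in healthy men and women: oral prodrug 220 mg alone, or after 3 daily s.c. LMWH 40 mg doses. Assessed by adverse events, physical examination, blood pressure, pulse, 12-lead ECG, hematology, clinical chemistry, urinalysis, local tolerability and investigator global assessment. Follow-up on days 1–3, with end-of-study examination within 7 days.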

[3] = Dabigatran plasma pharmacokinetics; type: in vivo, human; details: for AUC(0-inf) / Cmax: both, human, plasma
Procedure, shortened: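 Crossover in healthy adults: 220 mg oral prodrug alone, or 24 h after 3 daily s.c. LMWH 40 mg doses, with 5-day washout. Plasma taken to 48 h post-dose. Free drug: plasma buffered with 0.2 M ammonium formate pH 3.5 plus [13C6] internal standard. Total drug: alkaline cleavage with NaOH, 2 h at 37°C, then HCl. Validated HPLC-MS/MS, calibrated 1.00–400 ng/mL. Geometric mean ratios with 90% CI.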

human α-thrombin = test: Diluted thrombin time; type: in vivo; details: for dTT (HEMOCLOT) AUEC0–48, gMean / dTT (HEMOCLOT) ERmax, gMean / dTT (HEMOCLOT) Ebase (baseline effect), gMean: n = 23
Procedure, shortened: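 Healthy-adult crossover (oral prodrug 220 mg alone or after 3 days of s.c. LMWH 40 mg), plasma sampled over 48 h. Plasma diluted in 0.9% NaCl, mixed with normal pooled human plasma, 2 min at 37°C; clotting started with a fixed amount of purified human α-thrombin and time to clot recorded in seconds. Quantitative range 50–500 ng/mL. AUEC0–48 and ERmax; geometric mean ratios with 90% CI.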

[4] = test system: intrinsic pathway of the coagulation cascade; test: Activated partial thromboplastin time; type: in vivo, human; details: for aPTT AUEC0–48, gMean / aPTT ERmax, gMean / aPTT Ebase (baseline effect), gMean: n = 23
Procedure, shortened: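 Crossover in healthy adults (18–55 y) with 5-day washout: oral thrombin-inhibitor prodrug 220 mg alone, or 24 h after 3 daily s.c. LMWH 40 mg doses. Plasma sampled over 48 h. Equal volumes of plasma and kaolin–cephalin reagent, 3 min at 37°C with stirring, recalcified with 0.025 M CaCl2, then time to fibrin clot on a coagulometer. Geometric mean test/reference ratios with 90% CI.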

[5] = test system: thrombin (meizothrombin generated from prothrombin by ecarin); test: Ecarin clotting time; type: in vivo, human
factor Xa/IIa = details: cited from earlier work
[6] = dabigatran etexilate dosed 24 h after enoxaparin
[7] = dabigatran etexilate 220 mg after enoxaparin vs alone, adjusted gMean ratio
[8] = dabigatran etexilate 220 mg after enoxaparin, n = 21
[9] = dabigatran etexilate 220 mg alone, n = 23
[10] = dabigatran etexilate 220 mg after enoxaparin
[11] = dabigatran etexilate 220 mg alone
[12] = dabigatran etexilate 220 mg after enoxaparin, n = 23
[13] = enoxaparin pre-treatment before dabigatran etexilate 220 mg

In the case of `[H]/N=C(/N)c1ccc(NCc2nc3cc(C(=O)N(CCC(=O)O)c4ccccn4)ccc3n2C)cc1` [dabigatran], the “Glucuronide share of total dabigatran exposure in plasma” value [1] is listed as “approximately 20%”, the “Increase of PiCT AUEC0–48 compared with dabigatran etexilate alone” value [2, 6] is listed as 64% and the “Increase of PiCT ERmax compared with dabigatran etexilate alone” value [2, 6] is listed as ~15%. The “Subjects with adverse events by actual treatment at onset” value (shortened to “Subjects with adverse events”) (Safety and tolerability; treatment at onset: dabigatran (three subjects of 23)) was 13.0%, the “Subjects with adverse events” value (Safety and tolerability; treatment at onset: enoxaparin + dabigatran (three subjects of 23)) was 13.0% and the “Ratio of free to total dabigatran gMean AUC0-∞” value ([3]; after enoxaparin) was 0.765. It also gave an AUC(0-inf) ([3]; oral) of 0.592 µg·h/mL, a Cmax ([3]; oral) of 0.0784 µg/mL and an AUC(0-inf) ([3]; po, 220 mg) of 0.7 µg·h/mL. The Cmax ([3]; po, 220 mg) was 0.0907 µg/mL, the “Ratio of free to total dabigatran gMean AUC0-∞” value ([3]; dabigatran alone) was 0.760 and the “AUC0-∞, ratio test/reference” value [3, 7] was 85%. For the same compound, the “Cmax, ratio test/reference” value [3, 7] was 86%.

For `CCCCCCOC(=O)NC(=N)c1ccc(NCc2nc3cc(C(=O)N(CCC(=O)OCC)c4ccccn4)ccc3n2C)cc1` [Dabigatran etexilate], the “PiCT AUEC0–48, ratio of adjusted test/reference gMean (90% CI)” value [2] was 163.7 (114.3–234.3) %, the “PiCT ERmax, ratio of adjusted test/reference gMean (90% CI)” value [2] was 115.2 (101.8–130.4) % and the “PiCT AUEC0–48, ratio of adjusted test/reference gMean (90% CI)” value ([2]; listed as dabigatran etexilate) was 163.7%. The “PiCT ERmax, ratio of adjusted test/reference gMean (90% CI)” value ([2]; listed as dabigatran etexilate) was 115.2%, the “PiCT AUEC0–48, gMean” value [2, 8] was 23.8^c h and the “PiCT ERmax (maximum effect ratio to baseline), gMean” value [2, 8] was 2.92^c. The “PiCT Ebase (baseline effect), gMean” value [2, 8] was 34.7^c s, the “PiCT AUEC0–48, gMean” value [2, 9] was 14.6 h and the “PiCT ERmax (maximum effect ratio to baseline), gMean” value [2, 9] was 2.53. The “PiCT Ebase (baseline effect), gMean” value [2, 9] was 28.4 s, the “Increase of PiCT ERmax compared with dabigatran etexilate alone” value [2, 6] was “approximately 15%” and the “PiCT time to peak” value ([2]; similar in both treatment regimens (alone and 24 h after enoxaparin)) was 3 h. For the same compound, the “dTT (HEMOCLOT) AUEC0–48, ratio of adjusted test/reference gMean (90% CI)” value (human α-thrombin; after enoxaparin vs alone) was 88.4 (66.8–116.9) %, the “dTT (HEMOCLOT) ERmax, ratio of adjusted test/reference gMean (90% CI)” value (human α-thrombin; after enoxaparin vs alone) was 95.0 (87.4–103.2) % and the “dTT (HEMOCLOT) AUEC0–48, gMean” value (human α-thrombin; [10]) was 3.61 h. For the same compound, the “dTT (HEMOCLOT) ERmax, gMean” value (human α-thrombin; [10]) was 1.55, the “dTT (HEMOCLOT) Ebase (baseline effect), gMean” value (human α-thrombin; [10]) was 31.0 s and the “dTT (HEMOCLOT) AUEC0–48, gMean” value (human α-thrombin; [11]) was 4.01 h. For the same compound, the “dTT (HEMOCLOT) ERmax, gMean” value (human α-thrombin; [11]) was 1.64, the “dTT (HEMOCLOT) Ebase (baseline effect), gMean” value (human α-thrombin; [11]) was 31.7 s and the “Tolerability (global assessment)” value (Safety and tolerability) was “well tolerated”. For the same compound, the “aPTT AUEC0–48, ratio of adjusted test/reference gMean (90% CI)” value ([4]; after enoxaparin vs alone) was 114.2 (75.1–173.5) %, the “aPTT ERmax, ratio of adjusted test/reference gMean (90% CI)” value ([4]; after enoxaparin vs alone) was 84.9 (70.3–102.5) % and the “aPTT AUEC0–48, gMean” value [4, 10] was 6.56 h. For the same compound, the “aPTT ERmax, gMean” value [4, 10] was 2.07, the “aPTT Ebase (baseline effect), gMean” value [4, 10] was 39.3 s and the “aPTT AUEC0–48, gMean” value [4, 11] was 5.65 h. The “aPTT ERmax, gMean” value [4, 11] was 2.40, the “aPTT Ebase (baseline effect), gMean” value [4, 11] was 39.1 s and the “ECT AUEC0–48, ratio of adjusted test/reference gMean (90% CI)” value ([5]; after enoxaparin vs alone) was 99.2 (67.8–145.0) %. For the same compound, the “ECT ERmax, ratio of adjusted test/reference gMean (90% CI)” value ([5]; after enoxaparin vs alone) was 91.0 (80.0–103.5) %, the “ECT Ebase (baseline effect), gMean” value ([5]; dabigatran etexilate 220 mg after enoxaparin, n = 22) was 32.6^d s and the “ECT AUEC0–48, gMean” value [5, 12] was 7.30 h. For the same compound, the “ECT ERmax, gMean” value [5, 12] was 2.05, the “ECT AUEC0–48, gMean” value [5, 9] was 7.28 h and the “ECT ERmax, gMean” value [5, 9] was 2.25. For the same compound, the “ECT Ebase (baseline effect), gMean” value [5, 9] was 33.1 s.

In the case of enoxaparin, the “Effect of enoxaparin on dTT” value (human α-thrombin; [13]) is given as “not meaningfully affected”, the “Mean anti-factor Xa/IIa ratio” value (factor Xa/IIa) is given as 14.0 ± 3.1 and the “Tolerability (global assessment)” value (Safety and tolerability) is given as “well tolerated”. The “Subjects with adverse events” value (Safety and tolerability; treatment at onset: enoxaparin (four subjects of 23)) was 17.4% and the “Effect of enoxaparin on ECT” value [5, 13] was “not meaningfully affected”.
